ChEMBL document CHEMBL1131098, “Synthesis and antitumor activity of 4-aminomethylthioxanthenone and 5-aminomethylbenzothiopyranoindazole derivatives” (J Med Chem, 1998)

Tests used:
Format in all cases: functional
[1] = species on record: Mus musculus; assay: compound was tested for murine tumor growth inhibition,T/C value ([…]/control) in mice.
How it was run: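 BDF1 mice implanted bilaterally sc with 30–60-mg Panc03 fragments on day 0. Dosing iv at the maximum tolerated dose (LD10 or less), starting 3 days after implantation. Tumor growth inhibition expressed as %T/C; %T/C > 42 counted as not active.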

[2] = system: Mus musculus; assay: In vivo antitumor activity measured in mice against the Colon26/A murine solid tumors.
[3] = system: Mus musculus; assay: In vivo antitumor activity measured in mice against the Mam16/C murine solid tumors.
[4] = system: Mus musculus; assay: In vivo antitumor activity measured in mice against the Colon38 murine solid tumors.
[5] = system: Mus musculus; assay: In vivo antitumor activity measured in mice against the Colon51 murine solid tumors.
[6] = species on record: Mus musculus; assay: The long term cures (LTC) value is the number of mice in a group with no palpable tumor.
How it was run: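 Panc03-bearing BDF1 mice (bilateral sc fragments) dosed iv at the maximum tolerated dose from day 3. Long-term cure is a mouse with no palpable tumor after at least 86 days, reported as cured mice over total mice per treatment group.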

[7] = system: Mus musculus; assay: In vivo antitumor activity measured in mice against the Panc 02 murine solid tumors.

SMILES	T/C [1] [%]	T/C [2] [%]	T/C [3] [%]	T/C [4] [%]	T/C [5] [%]	LTC [6]	T/C [7] [%]
CCN(CC)CCNc1ccc(CN2C(=O)c3ccccc3C2=O)c2sc3ccccc3c(=O)c12	38	–	–	–	–	–	–
COc1cccc2c1C(=O)c1c(O)c3c(c(O)c1C2=O)C[C@@](O)(C(=O)CO)C[C@@H]3O[C@H]1C[C@H](N)[C@H](O)[C@H](C)O1 [DOXORUBICIN]	–	7	0	0	21	0.2	35
